In ChEMBL document CHEMBL4706727, “Discovery of 2,4-1H-Imidazole Carboxamides as Potent and Selective TAK1 Inhibitors” (ACS Med Chem Lett, 2021):
≈ marks a conversion by molar mass, not a printed value. Calls of active or inactive are those of the source.

Assays:
TAK1/TAB1 = TAK1/TAB1 (Homo sapiens, UniProt O43318); assay: Inhibition of recombinant human full-length His-tagged TAK1-TAB1 fusion protein (437 to 504 residues) expressed in baculovirus expression system using fluorescein-MAP2K1 as substrate preincubated for 30 mins followed by substrate addition and measured after 60 mins in presence of ATP by lanthascreen TR-FRET assay
[1] = target: T1, Mitogen-activated protein kinase kinase kinase 7 (Homo sapiens, UniProt O43318); assay: Binding affinity to wild-type human partial length TAK1 (M1 to Q303 residues) expressed in mammalian expression system by Kinomescan method
T1 sequence (O43318 whole entry): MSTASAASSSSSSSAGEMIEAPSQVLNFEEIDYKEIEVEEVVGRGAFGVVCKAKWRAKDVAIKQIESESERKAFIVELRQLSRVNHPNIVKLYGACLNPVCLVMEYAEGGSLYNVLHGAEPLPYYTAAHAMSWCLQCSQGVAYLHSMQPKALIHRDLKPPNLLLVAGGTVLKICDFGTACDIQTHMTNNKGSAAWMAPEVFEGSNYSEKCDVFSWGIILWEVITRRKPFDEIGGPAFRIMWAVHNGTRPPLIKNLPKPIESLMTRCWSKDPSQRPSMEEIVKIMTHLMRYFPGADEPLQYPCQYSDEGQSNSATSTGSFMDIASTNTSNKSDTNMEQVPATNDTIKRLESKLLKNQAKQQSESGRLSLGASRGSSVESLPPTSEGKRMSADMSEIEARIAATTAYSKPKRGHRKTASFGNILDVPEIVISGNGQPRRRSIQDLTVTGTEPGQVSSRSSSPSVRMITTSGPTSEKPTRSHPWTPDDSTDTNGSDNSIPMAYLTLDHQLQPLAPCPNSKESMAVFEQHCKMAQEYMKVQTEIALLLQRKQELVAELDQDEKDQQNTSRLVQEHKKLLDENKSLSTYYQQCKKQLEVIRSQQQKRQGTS
How it was run: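 Dissociation constant for TAK1 binding measured on the KdELECT platform.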

[2] = Aqueous solubility of compound in pH 7.4 PBS buffer measured after 24 hrs by HPLC-UV analysis; format: physicochemical
[3] = Half life in human liver S9 fraction at 1 uM measured up to 60 mins in presence of NADPH by LC-MS analysis; format: ADME, subcellular
[4] = Half life in CD-1 mouse liver S9 fraction at 1 uM measured up to 60 mins in presence of NADPH by LC-MS analysis; format: ADME, subcellular
[5] = Half life in rat liver S9 fraction at 1 uM measured up to 60 mins in presence of NADPH by LC-MS analysis; format: ADME, subcellular
[6] = Apparent permeability across apical to basolateral side in human Caco-2 cells at 2 uM after 2 hrs by LC/MS-MS analysis; format: ADME, cell-based
[7] = Apparent permeability across basolateral to apical side in human Caco-2 cells at 2 uM after 2 hrs by LC/MS-MS analysis; format: ADME, cell-based
[8] = Efflux ratio of apparent permeability across basolateral to apical side over apical to basolateral side in human Caco-2 cells at 2 uM after 2 hrs by LC/MS-MS analysis; format: ADME, cell-based
[9] = test system: Tyrosine-protein kinase ABL1 (Homo sapiens), P00519 [H396P]; assay: Inhibition of human ABL1 H396P mutant (S229 to K512 residues) expressed in mammalian expression system at 10 uM by kinomescan method relative to control
How it was run: (§1)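 Single-concentration screen at 10 μM across a 468-kinase KINOMEscan panel (453 human, 403 wild-type kinases). Binding to each kinase was read out as percent inhibition relative to control, with >65% taken as the inhibition cutoff.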

[10] = target: Eukaryotic translation initiation factor 2-alpha kinase 1 (Homo sapiens) (UniProt Q9BQI3); assay: Inhibition of wild-type human partial length EIF2AK1 (Q147 to E603 residues) expressed in mammalian expression system at 10 uM by Kinomescan method relative to control; how it was run: as §1
[11] = target: Activated CDC42 kinase 1 (Homo sapiens) (UniProt Q07912); assay: Inhibition of wild-type human partial length TNK2 (S159 to D474 residues) expressed in bacterial expression system at 10 uM by Kinomescan method relative to control; how it was run: as §1
[12] = target: Serine/threonine-protein kinase 32A (Homo sapiens) (UniProt Q8WU08); assay: Inhibition of wild-type human full-length YANK1 (M1 to L396 residues) expressed in mammalian expression system at 10 uM by Kinomescan method relative to control; how it was run: as §1
HCT-15 = assay: Cytotoxicity against TNFalpha-induced human HCT-15 cells assessed as reduction in cell viability up to 10 uM preincubated for 2 hrs followed by TNFalpha stimulation and measured after 72 hrs by celltiter-glo assay; format: functional, cell-based; settings: dose microM <=10, time 74.0 hrs
[13] = target: T2, Phosphatidylinositol 4,5-bisphosphate 3-kinase catalytic subunit delta isoform (Homo sapiens) (UniProt O00329); assay: Inhibition of wild-type human partial length PIK3CD (R108 to Q1044 residues) expressed in mammalian expression system at 10 uM by Kinomescan method relative to control; settings: dose 1.0 µM, in the assay text read “at 1 uM” for “at 10 uM”
T2 sequence (whole entry): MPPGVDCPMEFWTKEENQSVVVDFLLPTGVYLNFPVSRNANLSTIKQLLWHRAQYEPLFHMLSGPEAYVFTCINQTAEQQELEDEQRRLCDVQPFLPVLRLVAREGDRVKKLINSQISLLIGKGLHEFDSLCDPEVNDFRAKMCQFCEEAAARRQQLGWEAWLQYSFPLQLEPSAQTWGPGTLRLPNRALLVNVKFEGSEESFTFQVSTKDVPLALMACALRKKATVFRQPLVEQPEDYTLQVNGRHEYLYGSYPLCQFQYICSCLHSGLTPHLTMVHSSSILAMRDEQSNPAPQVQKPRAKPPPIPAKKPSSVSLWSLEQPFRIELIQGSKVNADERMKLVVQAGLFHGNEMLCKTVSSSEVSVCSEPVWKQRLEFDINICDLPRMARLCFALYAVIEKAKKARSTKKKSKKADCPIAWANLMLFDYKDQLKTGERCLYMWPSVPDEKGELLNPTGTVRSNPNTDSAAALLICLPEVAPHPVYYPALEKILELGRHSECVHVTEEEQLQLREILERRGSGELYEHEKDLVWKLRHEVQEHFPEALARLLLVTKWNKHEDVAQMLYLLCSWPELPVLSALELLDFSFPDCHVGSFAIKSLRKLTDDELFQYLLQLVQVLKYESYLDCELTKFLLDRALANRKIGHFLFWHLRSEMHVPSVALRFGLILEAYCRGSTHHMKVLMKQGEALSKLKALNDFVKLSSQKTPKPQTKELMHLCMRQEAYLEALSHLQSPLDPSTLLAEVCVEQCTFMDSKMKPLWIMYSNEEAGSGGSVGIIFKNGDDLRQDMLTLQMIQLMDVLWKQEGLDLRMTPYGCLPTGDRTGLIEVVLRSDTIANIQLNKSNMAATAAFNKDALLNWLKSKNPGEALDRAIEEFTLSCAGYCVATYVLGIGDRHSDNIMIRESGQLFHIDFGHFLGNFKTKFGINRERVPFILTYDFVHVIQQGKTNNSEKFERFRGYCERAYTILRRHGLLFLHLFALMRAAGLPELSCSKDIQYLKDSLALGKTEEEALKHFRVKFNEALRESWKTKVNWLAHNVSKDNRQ

[14] = target: Phosphatidylinositol 4-phosphate 5-kinase type-1 gamma (Homo sapiens) (UniProt O60331); assay: Inhibition wild type human partial length PIP5K1C (M1 to T668 residues) expressed in mammalian expression system at 10 uM by Kinomescan method relative to control; settings: dose 1.0 µM, in the assay text read “at 1 uM” for “at 10 uM”
Chain of Phosphatidylinositol 4-phosphate 5-kinase type-1 gamma (Homo sapiens) (O60331 whole entry, the tested form may be a part): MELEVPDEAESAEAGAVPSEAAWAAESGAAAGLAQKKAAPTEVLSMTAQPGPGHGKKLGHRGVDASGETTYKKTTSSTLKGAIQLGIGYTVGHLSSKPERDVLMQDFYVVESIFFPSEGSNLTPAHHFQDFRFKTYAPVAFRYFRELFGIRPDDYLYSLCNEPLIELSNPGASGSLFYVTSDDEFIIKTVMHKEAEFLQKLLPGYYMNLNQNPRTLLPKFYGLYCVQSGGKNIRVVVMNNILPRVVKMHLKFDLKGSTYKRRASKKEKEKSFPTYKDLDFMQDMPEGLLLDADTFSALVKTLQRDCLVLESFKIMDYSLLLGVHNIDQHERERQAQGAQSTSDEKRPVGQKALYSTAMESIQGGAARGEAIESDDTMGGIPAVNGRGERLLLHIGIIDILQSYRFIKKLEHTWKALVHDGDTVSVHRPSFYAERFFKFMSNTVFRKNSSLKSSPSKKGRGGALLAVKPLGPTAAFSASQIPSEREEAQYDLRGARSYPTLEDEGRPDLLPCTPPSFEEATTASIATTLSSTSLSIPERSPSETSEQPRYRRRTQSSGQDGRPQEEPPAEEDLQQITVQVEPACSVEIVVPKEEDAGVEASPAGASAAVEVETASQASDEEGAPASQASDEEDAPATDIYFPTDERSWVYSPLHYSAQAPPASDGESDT

Chain of TAK1/TAB1 (Q15750 whole entry, one chain of several, the tested form may be a part): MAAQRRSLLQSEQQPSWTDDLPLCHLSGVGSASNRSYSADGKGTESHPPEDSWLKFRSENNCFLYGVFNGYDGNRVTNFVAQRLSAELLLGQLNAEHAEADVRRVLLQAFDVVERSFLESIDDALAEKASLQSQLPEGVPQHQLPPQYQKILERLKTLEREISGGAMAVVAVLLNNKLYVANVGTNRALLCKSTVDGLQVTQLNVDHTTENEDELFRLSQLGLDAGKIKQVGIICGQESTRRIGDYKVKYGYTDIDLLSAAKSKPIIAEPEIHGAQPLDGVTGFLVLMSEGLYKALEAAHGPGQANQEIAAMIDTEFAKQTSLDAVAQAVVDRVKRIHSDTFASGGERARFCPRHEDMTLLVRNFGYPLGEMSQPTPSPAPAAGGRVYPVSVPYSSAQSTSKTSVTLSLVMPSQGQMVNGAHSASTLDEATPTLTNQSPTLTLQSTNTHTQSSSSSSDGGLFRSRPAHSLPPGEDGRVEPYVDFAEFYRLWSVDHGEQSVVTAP
Chain of Serine/threonine-protein kinase 32A (Homo sapiens) (Q8WU08 whole entry, the tested form may be a part): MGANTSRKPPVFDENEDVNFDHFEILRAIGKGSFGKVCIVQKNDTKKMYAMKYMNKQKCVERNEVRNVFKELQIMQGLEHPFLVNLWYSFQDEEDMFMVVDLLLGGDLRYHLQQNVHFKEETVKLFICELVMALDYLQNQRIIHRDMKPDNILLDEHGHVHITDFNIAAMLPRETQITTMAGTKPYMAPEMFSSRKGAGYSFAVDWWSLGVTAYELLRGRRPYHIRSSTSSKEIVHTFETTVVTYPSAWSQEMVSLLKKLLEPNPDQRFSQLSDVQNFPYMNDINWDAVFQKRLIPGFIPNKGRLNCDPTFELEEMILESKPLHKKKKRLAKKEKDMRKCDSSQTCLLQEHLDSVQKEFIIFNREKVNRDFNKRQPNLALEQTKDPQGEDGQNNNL
Chain of Activated CDC42 kinase 1 (Homo sapiens) (Q07912 whole entry, looked up, the tested form may be a part): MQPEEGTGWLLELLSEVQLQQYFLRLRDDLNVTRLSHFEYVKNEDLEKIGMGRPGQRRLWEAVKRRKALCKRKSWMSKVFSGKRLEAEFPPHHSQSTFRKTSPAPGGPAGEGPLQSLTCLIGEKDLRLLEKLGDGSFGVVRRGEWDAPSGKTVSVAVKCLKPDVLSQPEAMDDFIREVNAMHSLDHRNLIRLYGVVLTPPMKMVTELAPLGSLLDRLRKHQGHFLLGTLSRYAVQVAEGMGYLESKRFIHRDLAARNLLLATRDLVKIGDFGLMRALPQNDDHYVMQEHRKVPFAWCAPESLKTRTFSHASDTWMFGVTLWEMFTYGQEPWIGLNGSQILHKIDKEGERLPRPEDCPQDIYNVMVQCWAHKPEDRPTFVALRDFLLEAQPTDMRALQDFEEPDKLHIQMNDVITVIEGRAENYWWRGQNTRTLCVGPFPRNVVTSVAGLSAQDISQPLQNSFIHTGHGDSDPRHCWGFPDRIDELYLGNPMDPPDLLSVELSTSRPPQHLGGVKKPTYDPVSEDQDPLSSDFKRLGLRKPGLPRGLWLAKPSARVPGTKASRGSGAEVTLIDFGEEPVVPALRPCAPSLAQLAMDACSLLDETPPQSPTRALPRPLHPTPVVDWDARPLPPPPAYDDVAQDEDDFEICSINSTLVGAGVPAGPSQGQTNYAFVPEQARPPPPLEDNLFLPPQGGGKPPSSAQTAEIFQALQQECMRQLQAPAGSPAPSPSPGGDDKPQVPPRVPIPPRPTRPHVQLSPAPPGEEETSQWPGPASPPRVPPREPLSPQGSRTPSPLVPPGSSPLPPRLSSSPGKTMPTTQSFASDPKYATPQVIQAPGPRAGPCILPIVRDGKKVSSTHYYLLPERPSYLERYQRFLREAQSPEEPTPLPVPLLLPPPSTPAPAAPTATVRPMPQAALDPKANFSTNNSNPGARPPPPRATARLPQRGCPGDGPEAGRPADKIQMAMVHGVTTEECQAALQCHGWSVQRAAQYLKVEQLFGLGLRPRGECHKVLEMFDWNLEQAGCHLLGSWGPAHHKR
Chain of Eukaryotic translation initiation factor 2-alpha kinase 1 (Homo sapiens) (Q9BQI3 whole entry, the tested form may be a part): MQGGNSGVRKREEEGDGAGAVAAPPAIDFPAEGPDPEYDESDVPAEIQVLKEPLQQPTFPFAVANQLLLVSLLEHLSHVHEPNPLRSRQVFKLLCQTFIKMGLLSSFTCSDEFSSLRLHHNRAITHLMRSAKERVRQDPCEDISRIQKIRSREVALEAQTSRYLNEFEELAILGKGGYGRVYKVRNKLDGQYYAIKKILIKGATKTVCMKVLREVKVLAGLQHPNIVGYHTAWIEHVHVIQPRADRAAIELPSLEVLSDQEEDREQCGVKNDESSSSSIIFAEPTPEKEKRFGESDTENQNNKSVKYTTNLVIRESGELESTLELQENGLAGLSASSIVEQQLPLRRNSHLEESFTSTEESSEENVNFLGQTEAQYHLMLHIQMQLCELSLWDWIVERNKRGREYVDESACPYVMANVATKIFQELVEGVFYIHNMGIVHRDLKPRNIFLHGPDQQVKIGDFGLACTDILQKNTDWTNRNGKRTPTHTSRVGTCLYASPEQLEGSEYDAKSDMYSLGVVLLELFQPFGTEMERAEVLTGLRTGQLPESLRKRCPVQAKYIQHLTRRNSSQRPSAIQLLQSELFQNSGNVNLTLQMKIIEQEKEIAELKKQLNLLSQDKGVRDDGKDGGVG

IC50 (TAK1/TAB1) [µM] | SMILES | other results
4.5 | CNC(=O)[C@H](C)N(Cc1ccccc1OC(F)F)C(=O)c1c[nH]c(C(=O)N2CCCC2)n1 | 
> 100 | CNC(=O)CN(Cc1ccccc1OC(F)F)C(=O)c1cc(C(=O)N2CCCC2)n(C)c1 | 
26 | CNC(=O)CN(Cc1ccccc1OC(F)F)C(=O)c1c[nH]c(C(=O)N(C)C)c1 | 
5.7 | CNC(=O)CN(Cc1ccccc1OC(F)F)C(=O)c1c[nH]c(C(=O)N2CCCC2C)n1 (stereo not drawn) | 
> 10 | CNC(=O)CN(Cc1cc(F)ccc1OC(F)F)C(=O)c1c[nH]c(C(=O)N2CCCC2)n1 | 
0.3 | CNC(=O)[C@@H](C)N(Cc1ccccc1OC(F)F)C(=O)c1c[nH]c(C(=O)N2CCCC2)n1 | 
2.6 | CNC(=O)CN(Cc1ccccc1OC(F)F)C(=O)c1c[nH]c(C(=O)N2CCC2)n1 | 
> 10 | CNC(=O)CN(Cc1ccccc1)C(=O)c1c[nH]c(C(=O)N2CCCC2)n1 | 
> 10 | CNC(=O)CN(Cc1ccccc1OC(F)F)C(=O)c1c[nH]c(C(=O)N2CCC(OC)C2)n1 (stereo not drawn) | 
0.9 | CNC(=O)CN(Cc1ccccc1OC(F)F)C(=O)c1c[nH]c(C(=O)N2CCC(C)C2)n1 (stereo not drawn) | 
3.4 | CNC(=O)CN(Cc1cccc2c1OCCCO2)C(=O)c1c[nH]c(C(=O)N2CCCC2)c1 | 
 | CNC(=O)CN(Cc1ccccc1OC(F)F)C(=O)c1c[nH]c(C(=O)N2CCCC2)n1 | Kd [1]: 0.055 µM; solubility at 24 h [2]: 30 µM (≈ 13.1 µg/mL); half-life at 1 µM [3]: > 120 min; half-life at 1 µM [4]: > 120 min; half-life at 1 µM [5]: > 120 min; Papp A→B at 2 h, 2 µM [6]: 1 ×10⁻⁶ cm/s; Papp B→A at 2 h, 2 µM [7]: 20 ×10⁻⁶ cm/s; efflux ratio at 2 h, 2 µM [8]: 20; inhibition [9]: > 65%; inhibition [10]: > 65%; inhibition [11]: > 65%; inhibition [12]: > 65%
1 | CCC(C(=O)NC)N(Cc1ccccc1OC(F)F)C(=O)c1c[nH]c(C(=O)N2CCCC2)n1 (stereo not drawn) | 
1.3 | CNC(=O)CN(Cc1ccccc1OC(F)F)C(=O)c1c[nH]c(C(=O)N2CCCC2)c1 | 
> 10 | CNC(=O)CN(Cc1ccccc1OC(F)F)C(=O)c1c[nH]c(C(=O)N2CCC(NC(C)=O)C2)n1 (stereo not drawn) | 
59 | CNC(=O)CN(Cc1ccccc1OC(F)F)C(=O)c1cc(C(=O)N2CCCC2)[nH]n1 | 
1.8 | CNC(=O)CN(Cc1ccccc1OC(F)F)C(=O)c1c[nH]c(C(=O)N2CCCCC2)c1 | 
3.2 | O=C(c1c[nH]c(C(=O)N2CCCC2)c1)N(Cc1ncco1)Cc1ccccc1OC(F)F | 
1.8 | CNC(=O)CN(Cc1cccc2[nH]ccc12)C(=O)c1c[nH]c(C(=O)N2CCCC2)c1 | 
1.2 | CNC(=O)CN(Cc1ccccc1OC(F)F)C(=O)c1c[nH]c(C(=O)N2CCCCC2)n1 | 
0.5 | CNC(=O)C(C)N(Cc1ccccc1OC(F)F)C(=O)c1c[nH]c(C(=O)N2CCCC2)n1 (stereo not drawn) | 
2.3 | CNC(=O)CN(Cc1ccccc1OC(F)F)C(=O)c1c[nH]c(C(=O)N2CCC(c3ccccc3)C2)n1 (stereo not drawn) | 

IC50 (TAK1/TAB1) [µM] | SMILES | other results
0.002 | CNC(=O)[C@@H](C)N(Cc1ccccc1OC(F)F)C(=O)c1c[nH]c(C(=O)N2Cc3ccc(C(N)=O)cc3C2)n1 | solubility at 24 h [2]: 5 µM (≈ 2.7 µg/mL); half-life at 1 µM [3]: 24 min; half-life at 1 µM [4]: 29 min; half-life at 1 µM [5]: 19 min; Papp A→B at 2 h, 2 µM [6]: 0.1 ×10⁻⁶ cm/s; Papp B→A at 2 h, 2 µM [7]: 6 ×10⁻⁶ cm/s; Activity (HCT-15): inactive
> 100 | CCNC(=O)c1cc(C(=O)N(CC(=O)NC)Cc2ccccc2OC(F)F)c[nH]1 | 
0.005 | CNC(=O)CN(Cc1ccccc1OC(F)F)C(=O)c1c[nH]c(C(=O)N2Cc3ccc(C(N)=O)cc3C2)n1 | inhibition [13]: > 65%; inhibition [14]: > 65%
3.5 | CN(Cc1ccccc1OC(F)F)C(=O)c1c[nH]c(C(=O)N2CCCC2)c1 | 
> 10 | CNC(=O)C(C(C)C)N(Cc1ccccc1OC(F)F)C(=O)c1c[nH]c(C(=O)N2CCCC2)n1 (stereo not drawn) | 
0.3 | CNC(=O)CN(Cc1ccccc1OC(F)F)C(=O)c1c[nH]c(C(=O)N2Cc3ccccc3C2)n1 | 
> 10 | CNC(=O)CN(Cc1cc(Cl)ccc1OC(F)F)C(=O)c1c[nH]c(C(=O)N2CCCC2)n1 | 
2.9 | CNC(=O)CN(Cc1ccccc1OC(F)F)C(=O)c1c[nH]c(C(=O)N2CCCCCC2)n1 | 
0.01 | Nc1ncc(-c2cnn([C@H]3CC[C@H](O)CC3)c2)c2c(Cl)c(-c3cccc4nnsc34)oc12 | 
2.6 | CCOc1ccccc1CN(CC(=O)NC)C(=O)c1c[nH]c(C(=O)N2CCCC2)c1 | 
1.7 | CC(C)NC(=O)CN(Cc1ccccc1OC(F)F)C(=O)c1c[nH]c(C(=O)N2CCCC2)c1 | 
> 10 | CNC(=O)CN(Cc1ccc(OC)cc1OC(F)F)C(=O)c1c[nH]c(C(=O)N2CCCC2)n1 | 
> 10 | CNC(=O)CN(Cc1cccc(OC(F)F)c1)C(=O)c1c[nH]c(C(=O)N2CCCC2)n1 | 
> 10 | CNC(=O)CN(Cc1cccc(OC)c1OC(F)F)C(=O)c1c[nH]c(C(=O)N2CCCC2)n1 | 
> 10 | CNC(=O)CN(Cc1c(Cl)cccc1OC(F)F)C(=O)c1c[nH]c(C(=O)N2CCCC2)n1 | 
3.4 | CNC(=O)CN(Cc1ccccc1OC(F)F)C(=O)c1c[nH]c(C(=O)N2CC3CCCCC3C2)n1 (stereo not drawn) | 
> 10 | CNC(=O)CN(C(=O)c1c[nH]c(C(=O)N2CCCC2)n1)C(C)c1ccccc1OC(F)F (stereo not drawn) | 
2.8 | CNC(=O)CN(Cc1ccccc1OC)C(=O)c1c[nH]c(C(=O)N2CCCC2)c1 | 
1.2 | CNC(=O)CN(Cc1ccccc1OC(F)F)C(=O)c1c[nH]c(C(=O)N2CCC(F)C2)n1 (stereo not drawn) | 
> 10 | CNC(=O)CN(Cc1c(F)cccc1OC(F)F)C(=O)c1c[nH]c(C(=O)N2CCCC2)n1 | 
0.9 | NC(=O)CN(Cc1ccccc1OC(F)F)C(=O)c1c[nH]c(C(=O)N2CCCC2)c1 | 
